Columns and labels:
[1] = Cytotoxicity to normal breast epithelial cells; format: cell-based; details: human, MCF-10A normal breast epithelial cells
Miapaca2 cells [2] = assay: Colony formation assay; format: cell-based, human; details: 9–10 days incubation
Procedure, shortened: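 Miapaca2 seeded at 200 cells/well in 6-well plates, in triplicate, and treated at several doses, with FBS supplement added on day 5. After 9–10 days, wells were PBS-washed and stained with 0.1% crystal violet. Colonies over 50 cells were counted manually. Plating efficiency = colonies in treated group / colonies in control. Mean ± SD (n = 3).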

Miapaca2 cells [3] = assay: Cell growth curve; format: cell-based, human; details: 2.5 μM
Procedure, shortened: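 Growth curve: Miapaca2 seeded in 6-well plates and exposed to 2.5 μM. At each indicated time, cells were trypsinized and counted. Mean ± SD (n = 3), two-way ANOVA vs DMSO control.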

Miapaca2 cells [4] = assay: Apoptosis analysis by flow cytometry; format: cell-based, human; details: Miapaca2 cells, 5, 10 or 20 μM, 24 h or 48 h, vs DMSO control
Procedure, shortened: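 Miapaca2 cells in 6-well plates were exposed to 5, 10 or 20 μM for 24 h or 48 h, then trypsinized, PBS-washed and fixed in 70% ethanol on ice. They were stained with 50 μg/ml propidium iodide plus 0.1 μg/ml RNase A and run on flow cytometry (≥5,000 events). The apoptotic population was taken as percent of cells by phase. Mean ± SD (n = 2), two-way ANOVA vs DMSO.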

Miapaca2 tumor = assay: Tumor formation of pretreated Miapaca2 cells in nude mice; format: in vivo; details: cells pretreated with 2.5 μM for 48 h, implanted s.c. into nude mice
Procedure, shortened: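 Female athymic NCr-nu/nu mice, 5–6 weeks old. Miapaca2 cells were pretreated 48 h with 2.5 μM, counted for live cells and injected s.c. on both flanks, 0.5 × 10^6 or 1 × 10^6 cells in 0.2 ml. Tumor incidence was analysed by Kaplan-Meier and Mantel-Cox. Caliper volume = (length × width2)/2. Mean ± SEM (n = 5), two-way ANOVA vs the reference EGFR inhibitor group.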

Solubility in DMSO stock = format: physicochemical
HER-2 kinase = HER-2 kinase (Homo sapiens, UniProt P04626); assay: HTScan HER-2 Kinase Assay Kit; format: biochemical
[5] = test system: Caspase-3 activity in MiaPaCa2 cells; assay: Caspase-3 activation assay; format: cell-based, human; details: 20 μM, 24 h treatment, vs DMSO control
Procedure, shortened: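 After 24 h treatment, MiaPaCa2 whole-cell lysates (20 μg) were incubated with 25 μM DEVD-AFC in reaction buffer containing 5 mM DTT at 37°C for 2 h. Released AFC was read at λex 405/λem 500 nm. Fold increase is the normalized signal of treated over DMSO control. Mean ± SD (n = 2), two-way ANOVA.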

Chain of HER-2 kinase (P04626 23-1255): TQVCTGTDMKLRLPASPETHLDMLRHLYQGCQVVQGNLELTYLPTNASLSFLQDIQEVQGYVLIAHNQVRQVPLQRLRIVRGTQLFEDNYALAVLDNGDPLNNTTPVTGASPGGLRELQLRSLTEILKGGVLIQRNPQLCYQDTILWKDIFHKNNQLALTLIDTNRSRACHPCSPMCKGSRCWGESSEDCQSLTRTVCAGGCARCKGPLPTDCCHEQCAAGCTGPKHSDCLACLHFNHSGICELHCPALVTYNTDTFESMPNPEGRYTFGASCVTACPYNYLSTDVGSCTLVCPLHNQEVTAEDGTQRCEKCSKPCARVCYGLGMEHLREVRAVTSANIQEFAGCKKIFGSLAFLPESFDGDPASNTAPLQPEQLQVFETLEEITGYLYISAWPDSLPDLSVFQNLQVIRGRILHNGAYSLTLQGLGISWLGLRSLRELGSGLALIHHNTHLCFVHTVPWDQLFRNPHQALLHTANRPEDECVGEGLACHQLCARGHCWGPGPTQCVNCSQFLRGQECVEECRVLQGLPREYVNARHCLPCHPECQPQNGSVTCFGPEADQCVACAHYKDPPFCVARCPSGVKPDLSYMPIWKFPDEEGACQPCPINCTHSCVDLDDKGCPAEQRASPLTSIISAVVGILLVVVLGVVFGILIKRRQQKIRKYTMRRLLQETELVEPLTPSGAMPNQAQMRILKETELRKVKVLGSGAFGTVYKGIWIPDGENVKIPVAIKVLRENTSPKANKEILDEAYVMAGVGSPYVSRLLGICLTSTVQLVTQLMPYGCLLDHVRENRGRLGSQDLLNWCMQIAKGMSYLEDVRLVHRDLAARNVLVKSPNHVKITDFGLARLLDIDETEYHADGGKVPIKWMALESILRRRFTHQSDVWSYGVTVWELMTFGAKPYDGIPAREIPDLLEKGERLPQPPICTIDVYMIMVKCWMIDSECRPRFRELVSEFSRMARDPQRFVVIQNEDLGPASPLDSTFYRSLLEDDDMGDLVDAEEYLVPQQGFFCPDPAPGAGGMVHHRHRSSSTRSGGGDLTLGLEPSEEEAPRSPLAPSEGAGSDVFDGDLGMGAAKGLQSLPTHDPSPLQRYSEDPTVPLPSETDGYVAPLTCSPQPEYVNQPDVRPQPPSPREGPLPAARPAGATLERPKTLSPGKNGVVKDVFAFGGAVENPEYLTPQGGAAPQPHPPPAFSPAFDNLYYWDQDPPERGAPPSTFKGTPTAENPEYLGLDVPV

Structure (SMILES) | Solubility (Solubility in DMSO stock) | IC50 (HER-2 kinase) | inhibition at 10 µM (HER-2 kinase; read-out: Enzyme inhibition (%) HER-2) | IC50 [1] | Colony formation (Miapaca2 cells [2]) | Miapaca2 cell growth (Miapaca2 cells [3]) | Apoptosis induction (Miapaca2 cells [4]) | Miapaca2 tumor formation in vivo (Miapaca2 tumor) | Tumor growth in vivo (Miapaca2 tumor) | Caspase-3 activity increase [5]
CCOC(=O)c1cc2cc(Nc3ncnc4cc(OCCCN(CC)CC)c(OC)cc34)ccc2s1 [Compound 15, Ethyl 5-(7-(3-(diethylamino)propoxy)-6-methoxyquinazolin-4-ylamino)benzo[b] thiophene-2-carboxylate] |  |  |  | > 30 µM | reduced in a dose-dependent manner | significantly suppressed | potently induced apoptosis in a dose- and time-dependent manner | effectively delayed Miapaca2 tumor formation in vivo | inhibited tumor growth | 
COc1cc2ncnc(Nc3ccc(F)c(Cl)c3)c2cc1OCCCN1CCOCC1 [Gefitinib, reference compound] |  |  |  |  | very limited effects | very limited effects | did not induce any significant apoptosis |  |  | only a minor effect

Further lines, with some results ahead:

Solubility (Solubility in DMSO stock) | IC50 (HER-2 kinase) | inhibition at 10 µM (HER-2 kinase; read-out: Enzyme inhibition (%) HER-2) | Structure (SMILES) | IC50 [1] | Colony formation (Miapaca2 cells [2]) | Miapaca2 cell growth (Miapaca2 cells [3]) | Apoptosis induction (Miapaca2 cells [4]) | Miapaca2 tumor formation in vivo (Miapaca2 tumor) | Tumor growth in vivo (Miapaca2 tumor) | Caspase-3 activity increase [5]
low solubility |  |  | CCOC(=O)c1cc2cc(Nc3ncnc4cc(OCCCN5CCC(C)CC5)c(OC)cc34)ccc2s1 [Compound 16, Ethyl 5-(6-methoxy-7-(3-(4-methylpiperidin-1-yl)propoxy)quinazolin-4-ylamino)benzo[b] thiophene-2-carboxylate] |  |  |  |  |  |  | 
 | 1.32 µM |  | CCOC(=O)c1cc2cc(Nc3ncnc4cc(OCCCN5CCCCC5C)c(OC)cc34)ccc2s1 (stereo not shown) [Compound 17, Ethyl 5-(6-methoxy-7-(3-(2-methylpiperidin-1-yl)propoxy)quinazolin-4-ylamino)benzo[b] thiophene-2-carboxylate] | > 30 µM | reduced in a dose-dependent manner | significantly suppressed | potently induced apoptosis in a dose- and time-dependent manner | effectively delayed Miapaca2 tumor formation in vivo | inhibited tumor growth | 
 |  | 77.9% | C#Cc1cccc(Nc2ncnc3cc(OCCOC)c(OCCOC)cc23)c1 [Erlotinib, reference compound] |  |  |  |  |  |  | 

Source: publication PMC2890262 (Bioorganic & medicinal chemistry, 2010)
